Results as given in ChEMBL document CHEMBL1121378, “Lipophilic and hydrophilic esters of 4-acetyl-2-(2-hydroxyethyl)-5,6-bis(4-chlorophenyl)-2H-pyridazin-3-one as antihypertensive agents” (1980).

Columns and labels:
Rattus norvegicus [1] = assay: Antihypertensive activity in spontaneously hypertensive rats was measured as average blood pressure at 100 mg/kg, p.o. before predose; format: functional; details: route oral
In short: (§1)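 SHR model with two successive doses, designated dose 1 and dose 2. Group-average blood pressure in mmHg was recorded before dosing and at 4 h and 24 h after each dose. The route is oral unless marked intra-arterial or subcutaneous. A table footnote marks doses that gave no significant lowering at 4 or 24 h postdose.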

Rattus norvegicus [2] = assay: Antihypertensive activity in spontaneously hypertensive rats was measured as average blood pressure at 100 mg/kg, p.o. after 24 hours of postdose-2; format: functional; details: route oral; in short: as §1
Rattus norvegicus [3] = assay: Antihypertensive activity in spontaneously hypertensive rats was measured as average blood pressure at 100 mg/kg, p.o. after 4 hours of postdose-2; format: functional; details: route oral; in short: as §1
Rattus norvegicus [4] = assay: Antihypertensive activity in spontaneously hypertensive rats was measured as average blood pressure at 100 mg/kg, p.o. after 4 hours of postdose-1; format: functional; details: route oral; in short: as §1
Rattus norvegicus [5] = assay: Antihypertensive activity in spontaneously hypertensive rats was measured as average blood pressure at 100 mg/kg, p.o. after 24 hours of postdose-1; format: functional; details: route oral; in short: as §1
Rattus norvegicus [6] = assay: Antihypertensive activity in spontaneously hypertensive rats was measured as average blood pressure at 100 mg/kg, p.o. after 24 hours of postdose-1; No significant lowering of blood pressure; format: functional, organism-based; design: dose 100 mg/kg; in short: as §1
Rattus norvegicus [7] = assay: Antihypertensive activity in spontaneously hypertensive rats was measured as average blood pressure at 100 mg/kg, po after 4 hours of postdose-1; No significant lowering of blood pressure; format: functional, organism-based; design: dose 100 mg/kg; in short: as §1
Rattus norvegicus [8] = assay: Antihypertensive activity in spontaneously hypertensive rats was measured as average blood pressure at 30 mg/kg, p.o. after 4 hours of postdose-1; format: functional; details: route oral; in short: as §1
Rattus norvegicus [9] = assay: Antihypertensive activity in spontaneously hypertensive rats was measured as average blood pressure at 30 mg/kg, p.o. after 4 hours of postdose-2; format: functional; details: route oral; in short: as §1
Rattus norvegicus [10] = assay: Antihypertensive activity in spontaneously hypertensive rats was measured as average blood pressure at 30 mg/kg, p.o. after 24 hours of postdose-1; format: functional; details: route oral; in short: as §1
Rattus norvegicus [11] = assay: Antihypertensive activity in spontaneously hypertensive rats was measured as average blood pressure at 30 mg/kg, po before predose; format: functional; in short: as §1
Rattus norvegicus [12] = assay: Antihypertensive activity in spontaneously hypertensive rats was measured as average blood pressure at 30 mg/kg, po after 24 hours of postdose-2; format: functional; in short: as §1
Rattus norvegicus [13] = assay: Antihypertensive activity in spontaneously hypertensive rats was measured as average blood pressure at 10 mg/kg, p.o. after 4 hours of postdose-2; format: functional; details: route oral; in short: as §1
Rattus norvegicus [14] = assay: Antihypertensive activity in spontaneously hypertensive rats was measured as average blood pressure at 10 mg/kg, p.o. after 4 hours of postdose-1; format: functional; details: route oral; in short: as §1
Rattus norvegicus [15] = assay: Antihypertensive activity in spontaneously hypertensive rats was measured as average blood pressure at 10 mg/kg, p.o. after 24 hours of postdose-2; format: functional; details: route oral; in short: as §1
Rattus norvegicus [16] = assay: Antihypertensive activity in spontaneously hypertensive rats was measured as average blood pressure at 10 mg/kg, p.o. after 24 hours of postdose-1; format: functional; details: route oral; in short: as §1
Rattus norvegicus [17] = assay: Antihypertensive activity in spontaneously hypertensive rats was measured as average blood pressure at 10 mg/kg, p.o. before predose; format: functional; details: route oral; in short: as §1
Rattus norvegicus [18] = assay: Antihypertensive activity in spontaneously hypertensive rats was measured as average blood pressure at 13 mg/kg, p.o. after 4 hours of postdose-1; format: functional; details: route oral; in short: as §1
Rattus norvegicus [19] = assay: Antihypertensive activity in spontaneously hypertensive rats was measured as average blood pressure at 13 mg/kg, p.o. before predose; format: functional; details: route oral; in short: as §1
Rattus norvegicus [20] = assay: Antihypertensive activity in spontaneously hypertensive rats was measured as average blood pressure at 13 mg/kg, p.o. after 24 hours of postdose-2; format: functional; details: route oral; in short: as §1
Rattus norvegicus [21] = assay: Antihypertensive activity in spontaneously hypertensive rats was measured as average blood pressure at 13 mg/kg, p.o. after 4 hours of postdose-2; format: functional; details: route oral; in short: as §1
Rattus norvegicus [22] = assay: Antihypertensive activity in spontaneously hypertensive rats was measured as average blood pressure at 13 mg/kg, po after 24 hours of postdose-1; format: functional; in short: as §1
Rattus norvegicus [23] = assay: Antihypertensive activity in spontaneously hypertensive rats was measured as average blood pressure at 15 mg/kg, po after 24 hours of postdose-1; No significant lowering of blood pressure; format: functional, organism-based; design: dose 15 mg/kg; in short: as §1
Rattus norvegicus [24] = assay: Antihypertensive activity in spontaneously hypertensive rats was measured as average blood pressure at 15 mg/kg, p.o. after 4 hours of postdose-1; No significant lowering of blood pressure; format: functional, organism-based; design: dose 15 mg/kg; in short: as §1

C[C@](N)(Cc1ccc(O)c(O)c1)C(=O)O [METHYLDOPA]
BP (Rattus norvegicus [1]): 178 mmHg | BP (Rattus norvegicus [2]): 166 mmHg | BP (Rattus norvegicus [3]): 155 mmHg | BP (Rattus norvegicus [4]): 161 mmHg | BP (Rattus norvegicus [5]): 174 mmHg

CC(=O)c1c(-c2ccc(Cl)cc2)c(-c2ccc(Cl)cc2)nn(CCOC(=O)C(NC(=O)OCc2ccccc2)C(C)C)c1=O (stereo not given)
BP (Rattus norvegicus [6]): Not significant | BP (Rattus norvegicus [7]): Not significant

CCC(=O)OCCn1nc(-c2ccc(Cl)cc2)c(-c2ccc(Cl)cc2)c(C(C)=O)c1=O
BP (Rattus norvegicus [8]): 133 mmHg | BP (Rattus norvegicus [9]): 129 mmHg | BP (Rattus norvegicus [10]): 136 mmHg | BP (Rattus norvegicus [11]): 181 mmHg | BP (Rattus norvegicus [12]): 168 mmHg

CC(=O)OCCn1nc(-c2ccc(Cl)cc2)c(-c2ccc(Cl)cc2)c(C(C)=O)c1=O
BP (Rattus norvegicus [9]): 140 mmHg | BP (Rattus norvegicus [10]): 165 mmHg | BP (Rattus norvegicus [13]): 149 mmHg | BP (Rattus norvegicus [1]): 182 mmHg | BP (Rattus norvegicus [14]): 162 mmHg | BP (Rattus norvegicus [11]): 183 mmHg | BP (Rattus norvegicus [15]): 176 mmHg | BP (Rattus norvegicus [2]): 143 mmHg | BP (Rattus norvegicus [3]): 122 mmHg | BP (Rattus norvegicus [4]): 150 mmHg | BP (Rattus norvegicus [16]): 181 mmHg | BP (Rattus norvegicus [17]): 183 mmHg | BP (Rattus norvegicus [12]): 152 mmHg | BP (Rattus norvegicus [5]): 132 mmHg

CC(=O)c1c(-c2ccc(Cl)cc2)c(-c2ccc(Cl)cc2)nn(CCOC(=O)C(NC(=O)OCc2ccccc2)C2(/N=C(/N)N[N+](=O)[O-])CCC2)c1=O (stereo not given)
BP (Rattus norvegicus [6]): Not significant | BP (Rattus norvegicus [7]): Not significant

CC(=O)c1c(-c2ccc(Cl)cc2)c(-c2ccc(Cl)cc2)nn(CCOC(=O)c2ccccc2)c1=O
BP (Rattus norvegicus [8]): 116 mmHg | BP (Rattus norvegicus [9]): 136 mmHg | BP (Rattus norvegicus [10]): 139 mmHg | BP (Rattus norvegicus [11]): 173 mmHg | BP (Rattus norvegicus [12]): 130 mmHg

Br.CC(=O)c1c(-c2ccc(Cl)cc2)c(-c2ccc(Cl)cc2)nn(CCOC(=O)CN)c1=O
BP (Rattus norvegicus [18]): 177 mmHg | BP (Rattus norvegicus [19]): 182 mmHg | BP (Rattus norvegicus [20]): 170 mmHg | BP (Rattus norvegicus [21]): 145 mmHg | BP (Rattus norvegicus [22]): 154 mmHg

CC(=O)c1c(-c2ccc(Cl)cc2)c(-c2ccc(Cl)cc2)nn(CCOC(=O)C(N)Cc2ccccc2)c1=O (stereo not given)
BP (Rattus norvegicus [23]): Not significant | BP (Rattus norvegicus [24]): Not significant

CC(=O)c1c(-c2ccc(Cl)cc2)c(-c2ccc(Cl)cc2)nn(CCOC(=O)C(C)(C)C)c1=O
BP (Rattus norvegicus [8]): 200 mmHg | BP (Rattus norvegicus [9]): 158 mmHg | BP (Rattus norvegicus [10]): 202 mmHg | BP (Rattus norvegicus [11]): 205 mmHg | BP (Rattus norvegicus [12]): 205 mmHg

CC(=O)c1c(-c2ccc(Cl)cc2)c(-c2ccc(Cl)cc2)nn(CCOC(=O)CCN)c1=O.Cl
BP (Rattus norvegicus [18]): 210 mmHg | BP (Rattus norvegicus [19]): 215 mmHg | BP (Rattus norvegicus [20]): 209 mmHg | BP (Rattus norvegicus [21]): 195 mmHg | BP (Rattus norvegicus [22]): 215 mmHg

CC(=O)c1c(-c2ccc(Cl)cc2)c(-c2ccc(Cl)cc2)nn(CCOC(=O)Cc2ccccc2)c1=O
BP (Rattus norvegicus [8]): 165 mmHg | BP (Rattus norvegicus [9]): 146 mmHg | BP (Rattus norvegicus [10]): 154 mmHg | BP (Rattus norvegicus [11]): 174 mmHg | BP (Rattus norvegicus [12]): 127 mmHg
